Assay results published in ChEMBL document CHEMBL4261601, “Discovery and lead identification of quinazoline-based BRD4 inhibitors” (Bioorg Med Chem Lett, 2018).

Tests used:
[1] = tested on: MV4-11; experiment: Cytotoxicity against human MV411 cells after 72 hrs by CellTiter-Glo assay; assay type: functional, cell-based; conditions: MV4-11, 72 h
[2] = biological target: Bromodomain-containing protein 4 (Homo sapiens, UniProt O60885); experiment: Displacement of biotinylated acetylated peptide from recombinant human partial length BRD4 long isoform bromodomain 1/2 (N44 to E460 residues) expressed in Escherichia coli BL21 measured after 1 hr by Bromoscan method
[3] = Half life in CD-1 mouse at 10 mg/kg, po; assay type: ADME, organism-based; conditions: in vivo
In short: (§1)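 CD-1 mice (n = 3) received a single oral dose of 10 mg/kg. Plasma drug levels were followed over time to derive AUC0–∞, t1/2 and oral bioavailability (F%), the last relative to the iv arm.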

[4] = AUC (0 to infinity) in CD-1 mouse at 10 mg/kg, po; assay type: ADME, organism-based; design: dose 10 mg/kg, time infinity, route oral; conditions: CD-1, mouse, in vivo; in short: as §1
[5] = tested on: Mus musculus; experiment: Cmax in CD-1 mouse at 10 mg/kg, po measured after 5 mins; assay type: ADME, organism-based; design: dose 10 mg/kg, route oral; conditions: in vivo

Compound | IC50 [1] | Kd [2] | half-life [3] | AUC(0-inf) [4] | Cmax [5]
Cc1noc(C)c1-c1ccc2nc(N3CCN(CCN(C)C)CC3)nc(NCc3cccc(Cl)c3)c2c1 | 0.66 µM | 0.056 µM | – | – | –
CN(C)CCN1CCN(c2nc(NCc3cccc(Cl)c3)c3cc(-c4ccc(O)nc4)ccc3n2)CC1 | 6.07 µM | 0.55 µM | – | – | –
CNC(=O)Cn1cc(-c2nc(NCc3cccc(Cl)c3)c3cc(-c4c(C)noc4C)ccc3n2)cn1 | 1.01 µM | – | – | – | –
Cc1noc(C)c1-c1ccc2nc(N3CCCN(CCN(C)C)CC3)nc(NCc3cccc(Cl)c3)c2c1 | 2.1 µM | 0.15 µM | – | – | –
Cc1cc(-c2ccc3nc(N4CCN(CCN(C)C)CC4)nc(NCc4cccc(Cl)c4)c3c2)cnc1O | 1.13 µM | 0.31 µM | – | – | –
Cc1noc(C)c1-c1ccc2nc(N3CCN(CCN(C)C)CC3)nc(N[C@@H](CO)c3ccccc3)c2c1 | 2.1 µM | 0.13 µM | – | – | –
Cc1noc(C)c1-c1ccc2nc(C(=O)NC3CCN(C)CC3)nc(NCc3cccc(Cl)c3)c2c1 | 1.02 µM | 0.08 µM | 4 h | 0.054 µg·h/mL | 9 ng/mL
Cc1noc(C)c1-c1ccc2[nH]c(=O)cc(NCc3cccc(Cl)c3)c2c1 | 1.8 µM | 0.055 µM | – | – | –
Cc1noc(C)c1-c1ccc2nc(N3CCN(CCN(C)C)CC3)nc(NCCc3ccc(Cl)cc3)c2c1 | 6.65 µM | 3 µM | – | – | –
CN(C)CCN1CCN(c2nc(NCc3cccc(Cl)c3)c3cc(-c4ccn(C)c(=O)c4)ccc3n2)CC1 | 6.89 µM | 7.1 µM | – | – | –
Cc1noc(C)c1-c1ccc2nc(-n3cc(CCO)cn3)nc(NCc3cccc(Cl)c3)c2c1 | 3.08 µM | – | – | – | –
Cc1noc(C)c1-c1ccc2nc(N3CCN(C)CC3)nc(NCc3cccc(Cl)c3)c2c1 | 1.6 µM | 0.14 µM | – | – | –
Cc1noc(C)c1-c1ccc2nc(N3CCN(CCN(C)C)CC3)nc(NCc3cccc(F)c3)c2c1 | 1.23 µM | 0.17 µM | – | – | –
Cc1noc(C)c1-c1ccc2nc(N3CCN(CCO)CC3)nc(NCc3cccc(Cl)c3)c2c1 | 1.67 µM | 0.056 µM | – | – | –
Cc1noc(C)c1-c1ccc2nc(N3CCN(CCN(C)C)CC3)nc(N3CCC3c3ccccc3)c2c1 (centres undefined) | 4.88 µM | 0.48 µM | – | – | –
Cc1noc(C)c1-c1ccc2nc(-c3cnn(CC(N)=O)c3)nc(NCc3cccc(Cl)c3)c2c1 | 0.66 µM | 0.13 µM | – | – | –
COCCn1cc(-c2nc(NCc3cccc(Cl)c3)c3cc(-c4c(C)noc4C)ccc3n2)cn1 | 1.87 µM | 0.092 µM | – | – | –
Cc1noc(C)c1-c1ccc2nc(C(=O)NCc3cccnc3)nc(NCc3cccc(Cl)c3)c2c1 | 1.43 µM | 0.056 µM | – | – | –
Cc1nocc1-c1ccc2nc(N3CCN(CCN(C)C)CC3)nc(NCc3cccc(Cl)c3)c2c1 | 2.97 µM | 0.36 µM | – | – | –
Cc1noc(C)c1-c1ccc2nc(C(=O)N3CCN(CCN(C)C)CC3)nc(NCc3cccc(Cl)c3)c2c1 | 4.71 µM | 0.57 µM | – | – | –
Cc1noc(C)c1-c1ccc2nc(C(=O)NC3CCOCC3)nc(NCc3cccc(Cl)c3)c2c1 | 2.84 µM | 0.079 µM | – | – | –
Cc1noc(C)c1-c1ccc2nc(N3CCN(CCN(C)C)CC3)nc(NCc3cccs3)c2c1 | 1.62 µM | 0.15 µM | – | – | –
Cc1noc(C)c1-c1ccc2nc(N3CCN(CCN(C)C)CC3)nc(N3CCCC3c3ccccc3)c2c1 (centres undefined) | 2.54 µM | 0.25 µM | – | – | –
Cc1n[nH]c(C)c1-c1ccc2nc(N3CCN(CCN(C)C)CC3)nc(NCc3cccc(Cl)c3)c2c1 | 2.85 µM | 1.5 µM | – | – | –
Cc1noc(C)c1-c1ccc2nc(-c3cnn(CCN(C)C)c3)nc(NCc3cccc(Cl)c3)c2c1 | 1.33 µM | 0.056 µM | – | – | –
Cc1noc(C)c1-c1ccc2nc(C(=O)NCc3cnn(C)c3)nc(NCc3cccc(Cl)c3)c2c1 | 1.27 µM | 0.059 µM | – | – | –
CNc1nc(NCc2cccc(Cl)c2)c2cc(-c3c(C)noc3C)ccc2n1 | 3.59 µM | – | – | – | –
